Source: PubChem BioAssay
This is a sample that favours compounds with a hit; in the whole collection about 3.7% have one here.
KCNQ1 act: potentiators or activators of KCNQ1 channel, primary screen, cell-based, thallium flux, high-throughput; Potassium voltage-gated channel subfamily KQT member 1 (Homo sapiens), P51787; CHO-K1 KCNQ1, thallium flux FluxOR fluorescence; hits give high values; B-score at 10 µM; 310,000 tested, 0.35% active; AID 2648, 2010;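 active = fluorescence ratio B-score, a plate-corrected score, at least three library SD, with initial intensity B-score within 5 SD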
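System: Stable KCNQ1 CHO-K1 line | Incubation: 90 min dye loading and 20 min compound exposure, both at room temperature | Measure: Ratio B score | Medium: Assay buffer for compound exposure, DMSO matched across wells | Compound dosing: Single-concentration screen | Probe or stimulus: K+/Tl+ depolarizing stimulus | Measured by: Kinetic FluxOR fluorescence, 10 s baseline plus 110 s post-stimulus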
KCNK3 inh: human KCNK3 channel inhibitors, primary screen, CHO cells, FluxOR thallium flux, B-score; B-score at 10 µM; 340,000 tested, 0.84% active; FluxOR fluorescence; hits give low values; AID 602410, 2012; Potassium channel subfamily K member 3 (Homo sapiens), O14649;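 active = B-score under library mean minus 4 SD, starting fluorescence ratio at most library mean plus 5 SD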;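 also: more negative B-score means stronger inhibition of thallium flux through KCNK3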
hERG protect: hERG rescue from dofetilide block, primary screen, cell-based, CHO-hERG, FluxOR thallium flux, dofetilide IC70; Voltage-gated inwardly rectifying potassium channel KCNH2 (Homo sapiens), Q12809; dofetilide IC70 present; activation (rescue from dofetilide block), less the hit threshold, % at 10 µM; 310,000 tested, 0.51% active; AID 1511, 2009;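 active = activation above the mean of controls blocked by dofetilide plus 5 SD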;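 also: thallium influx through hERG after potassium depolarization seen as dye fluorescence rise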
KCNK9 block: KCNK9 potassium channel inhibitors, primary screen, HEK293 cells, thallium flux; Potassium channel subfamily K member 9 (Homo sapiens), Q9NPC2; FluxOR thallium flux fluorescence; hits give low values; B-score at 10 µM; 310,000 tested, 1.2% active; AID 488922, 2010;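 active = ratio B-score over 3 SD below the library mean, with starting fluorescence within 5 SD of its mean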;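 also: negative B-score means less thallium flux so channel inhibition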
Target sequence (Q9NPC2 whole entry, looked up): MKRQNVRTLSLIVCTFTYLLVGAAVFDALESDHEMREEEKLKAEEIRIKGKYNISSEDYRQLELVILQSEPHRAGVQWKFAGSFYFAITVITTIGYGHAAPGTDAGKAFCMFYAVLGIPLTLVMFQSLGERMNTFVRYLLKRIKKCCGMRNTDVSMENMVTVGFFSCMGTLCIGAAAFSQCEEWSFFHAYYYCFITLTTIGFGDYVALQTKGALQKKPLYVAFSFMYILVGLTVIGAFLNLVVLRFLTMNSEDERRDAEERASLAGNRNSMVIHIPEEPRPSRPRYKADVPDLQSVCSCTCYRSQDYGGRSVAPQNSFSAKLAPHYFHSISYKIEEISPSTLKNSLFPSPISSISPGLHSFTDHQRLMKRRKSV
Kir21 inh: inhibitors of mouse Kir2.1 inward-rectifier potassium channel | Inward rectifier potassium channel 2 (Mus musculus), P35561 | HEK293-Kir2.1, FluxOR thallium flux fluorescence; hits give low values | B-score at 10 µM | 310,000 tested, 0.85% active | AID 1672, 2009;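 active = fluorescence ratio B-score at or below minus 3 SD of library scores, with starting-brightness B-score within 2 SD, cut at about -4.2 in these data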;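 also: channel flux triggered by added potassium and thallium sulfate stimulus; B-score of peak minus minimum fluorescence over baseline after thallium stimulus; more negative B-score means stronger Kir2.1 block with less thallium influx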
KCNQ1 inh: inhibitors of human KCNQ1 channel, primary screen, cell-based, thallium flux, high-throughput | B-score at 10 µM | Potassium voltage-gated channel subfamily KQT member 1 (Homo sapiens), P51787 | 310,000 tested, 1.3% active | CHO-K1 KCNQ1, FluxOR thallium flux fluorescence; hits give high values;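 active = compounds whose thallium flux B-score, printed positive for inhibition, exceeds three library SD while starting fluorescence stays within three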;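 also: channel opened by potassium depolarization with thallium stimulus after 20 min compound exposure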
The depositor's hits bear a star; i = inactive; · = no result shown.

SMILES	KCNQ1 act	KCNK3 inh	hERG protect	KCNK9 block	Kir21 inh	KCNQ1 inh
Cc1cccc(S(=O)(=O)c2c(C)cc(C)[nH]c2=O)c1	i	i	-5	i	0.64	i
COc1cccc(OCCNC(=O)Nc2cc(F)c(F)cc2Cl)c1	i	i	6.1*	i	1.7	i
COc1ccc(-c2nc(=S)c3ccc4ccccc4c3[nH]2)cc1	77*	i	63*	i	0.01	i
O=C(NC(=S)N1CCN(c2ccc([N+](=O)[O-])cc2)CC1)c1ccc(F)cc1	i	i	-1	i	-0.62	i
CC1Nc2ccccc2C(=O)N1NS(=O)(=O)c1ccccc1 (configuration not stated)	i	i	-7	i	1.2	i
CN(C)CCCOC(=O)c1sc2ccccc2c1Cl	i	i	-8	i	-7.3*	i
N#Cc1cn(CCOc2ccc(F)cc2)c2ccccc12	i	i	-8	i	1.5	i
CCOc1ccc(C(=O)OCC(=O)N2CC(C)OC(C)C2)cc1OCC (configuration not stated)	i	i	-5	i	-0.5	i
COCCNC(=O)CN(C(=O)c1ccc(N2CCCC2)nc1)c1ccccc1	i	i	5.1*	i	-0.22	i
CCN(CC)S(=O)(=O)c1cccc(-c2nnc(SCC(=O)c3cc(C)n(C)c3C)o2)c1	i	i	1	i	-0.7	i
Cc1ccc([N+](=O)[O-])cc1NC(=O)CN(C1CCCCC1)S(=O)(=O)c1ccc(Cl)cc1	i	i	-8	-7.7*	-0.78	7*
CCc1cc(C(c2cccc(OC)c2)N2CCOCC2)c(NC(=O)c2ccccc2)s1 (configuration not stated)	i	i	-14	i	0.01	i
O=C(c1cccc(S(=O)(=O)N2CCCC2)c1)N1CCN(S(=O)(=O)c2cccc(Cl)c2)CC1	·	i	·	·	·	·
COc1ccc(N(CC(=O)NCc2cccs2)S(=O)(=O)c2ccc(F)cc2)cc1	·	i	·	·	·	·
Cc1c(C(=O)N(C)CCOc2ccccc2)oc2c(Cl)cccc12	·	-9.3*	·	·	·	·
CCCCC/C=N/NC(=O)c1[nH]c2ccc([N+](=O)[O-])cc2c1C	i	i	-15	i	0.01	i
CCCOc1ccc(C(=O)NNC(=O)CCNC(=O)c2ccco2)cc1OC	i	i	-4	i	-0.01	i
CCOc1ccc2oc(C(=O)OCC(=O)N3CC(C)OC(C)C3)c(C)c2c1 (configuration not stated)	·	i	·	·	·	·
Cc1ccc(C)c(NC(=O)C2CCCC2)c1	i	i	-5	i	-0.42	i
Cc1cc(C(=O)COc2cc(F)ccc2[N+](=O)[O-])c(C)n1C1CC1	i	i	34*	i	-2.5	i
Cc1cc(C)c(C#N)c(N2CCN(Cc3ccccc3)CC2)n1	i	i	-9	i	-4.5*	i
c1ccc(CN2CCN(CCOCCOc3cccc4ccccc34)CC2)cc1	i	i	-14	i	-14*	i
Cc1nnc(Sc2cc(NCCO)c([N+](=O)[O-])c3nonc23)s1	i	i	-36	i	-2.1	8*
C/C(=N\Nc1ccc(F)cc1F)c1ccccc1O	i	i	-10	i	0.02	i
